Test results: ChEMBL document CHEMBL2390839, “Di-alkylated paromomycin derivatives: targeting the membranes of gram positive pathogens that cause skin infections” (Bioorg Med Chem, 2013)
Converted amounts (≈) assume the structure as drawn. Non-standard residues stand in square brackets, D forms with d. Residues, ends and D or L forms follow the SMILES beside them. *: point of attachment. NHCH2CH2OH = OCCN*; For = O=C*

Legend:
[1] = test system: Streptococcus pyogenes; test: Antibacterial activity against glossy colony producing Streptococcus pyogenes assessed as growth inhibition after 24 hrs by MTT assay; format: functional
Procedure, shortened: (§1)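 Starter cultures were grown 24 h at 37 °C, 5% CO2, aerobic, then diluted in fresh medium to OD600 0.004. Twofold serial dilutions started at 64 µg/mL. After 24 h of incubation, MTT (1 mg/mL solution) was added and plates were incubated 2 h more at 37 °C. MIC was taken as the lowest concentration with no growth. Two independent experiments were run, each in triplicate.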

[2] = Antibacterial activity against Streptococcus pyogenes serotype M5 assessed as growth inhibition after 24 hrs by MTT assay; format: functional; procedure, shortened: as §1
[3] = Hemolytic activity in rat RBC assessed as hemoglobin release at 16 ug/mL after 1 hr by microplate reader analysis relative to control; format: ADME, cell-based, Erythrocyte; details: red blood cells (RBC), read-out: Activity
Procedure, shortened: (§2)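 Rat RBCs (2% w/w) were exposed to compound for 1 h at 37 °C, 5% CO2, using twofold dilutions from 256 µg/mL. PBS served as the negative control and 1% w/v Triton X-100 as the 100% lysis control. After centrifugation (2000 rpm, 10 min), supernatant absorbance was read at 550 nm and expressed as % hemoglobin release relative to Triton. Assays were run in triplicate, averaged over blood from at least two rats.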

[4] = test system: Staphylococcus aureus; test: Antibacterial activity against methicillin-resistant Staphylococcus aureus assessed as growth inhibition after 24 hrs by MTT assay; format: functional
Procedure, shortened: (§3)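 Starter cultures grown 24 h at 37 °C, 5% CO2, aerobic, then diluted in fresh medium to OD600 0.004. Twofold serial dilutions from 64 µg/mL, 24 h incubation. MTT (1 mg/mL solution) added, then 2 h at 37 °C. MIC = lowest concentration with no visible growth. Two independent experiments, each in triplicate.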

[5] = test system: Streptococcus pyogenes; test: Antibacterial activity against Streptococcus pyogenes serotype T5 assessed as growth inhibition after 24 hrs by MTT assay; format: functional; details: serotype T5, 24 h; procedure, shortened: as §1
[6] = test system: Staphylococcus aureus; test: Antibacterial activity against Staphylococcus aureus NCTC 6571 assessed as growth inhibition after 24 hrs by MTT assay; format: functional; details: NCTC 6571, 24 h; procedure, shortened: as §3
[7] = Antibacterial activity against biofilm-positive Staphylococcus epidermidis RP62A ATCC 35984 assessed as growth inhibition after 24 hrs by MTT assay; format: functional; details: ATCC 35984, 24 h; procedure, shortened: as §1
[8] = Hemolytic activity in rat RBC assessed as hemoglobin release at 32 ug/mL after 1 hr by microplate reader analysis relative to control; format: ADME, cell-based, Erythrocyte; details: red blood cells (RBC), read-out: Activity; procedure, shortened: as §2
[9] = test system: Streptococcus pyogenes; test: Antibacterial activity against Streptococcus pyogenes MGAS9429 assessed as growth inhibition after 24 hrs by MTT assay; format: functional; details: MGAS9429, 24 h; procedure, shortened: as §1
[10] = test system: Streptococcus pyogenes; test: Antibacterial activity against Streptococcus pyogenes serotype M1T1 assessed as growth inhibition after 24 hrs by MTT assay; format: functional; details: serotype M1T1, 24 h; procedure, shortened: as §1
[11] = Antibacterial activity against Streptococcus pyogenes serotype M2 assessed as growth inhibition after 24 hrs by MTT assay; format: functional; procedure, shortened: as §1
[12] = test system: Staphylococcus aureus; test: Antibacterial activity against Staphylococcus aureus Cowan ATCC 12598 assessed as growth inhibition after 24 hrs by MTT assay; format: functional; details: Cowan ATCC 12598, 24 h; procedure, shortened: as §3
[13] = Antibacterial activity against Streptococcus pyogenes serotype M3 assessed as growth inhibition after 24 hrs by MTT assay; format: functional; procedure, shortened: as §1
[14] = test system: Staphylococcus epidermidis; test: Antibacterial activity against biofilm-negative Staphylococcus epidermidis ATCC 12228 assessed as growth inhibition after 24 hrs by MTT assay; format: functional; details: ATCC 12228, 24 h; procedure, shortened: as §1
[15] = test system: Streptococcus pyogenes; test: Antibacterial activity against Streptococcus pyogenes serotype M24 assessed as growth inhibition after 24 hrs by MTT assay; format: functional; details: serotype M24, 24 h; procedure, shortened: as §1
[16] = test system: Streptococcus pyogenes; test: Antibacterial activity against Streptococcus pyogenes JRS75 assessed as growth inhibition after 24 hrs by MTT assay; format: functional; details: JRS75, 24 h; procedure, shortened: as §1
[17] = Hemolytic activity in rat RBC assessed as hemoglobin release at 2 ug/mL after 1 hr by microplate reader analysis relative to control; format: ADME, cell-based, Erythrocyte; details: red blood cells (RBC), read-out: Activity
Procedure, shortened: (§4)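 Rat RBCs (2% w/w) incubated 1 h at 37 °C, 5% CO2 with twofold dilutions starting at 256 µg/mL. PBS served as negative control and 1% w/v Triton X100 as the 100% lysis control. After centrifugation (2000 rpm, 10 min), supernatant absorbance read at 550 nm. Hemoglobin release expressed as % of Triton. Triplicates, with blood from at least two rats.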

[18] = Hemolytic activity in rat RBC assessed as hemoglobin release at 64 ug/mL after 1 hr by microplate reader analysis; format: ADME, cell-based; details: erythrocyte; procedure, shortened: as §4
[19] = Hemolytic activity in rat RBC assessed as hemoglobin release at 256 ug/mL after 1 hr by microplate reader analysis relative to control; format: ADME, cell-based, Erythrocyte; details: red blood cells (RBC), read-out: Activity; procedure, shortened: as §2
[20] = Hemolytic activity in rat RBC assessed as hemoglobin release at 128 ug/mL after 1 hr by microplate reader analysis; format: ADME, cell-based; details: erythrocyte; procedure, shortened: as §2

| Structure (SMILES) | MIC [1] [µg/mL] | MIC [2] [µg/mL] | hemolysis at 1 h, 16 ug/mL [3] [%] | MIC [4] [µg/mL] | MIC [5] [µg/mL] | MIC [6] [µg/mL] | MIC [7] [µg/mL] | hemolysis at 1 h, 32 ug/mL [8] [%] | MIC [9] [µg/mL] | MIC [10] [µg/mL] | MIC [11] [µg/mL] | MIC [12] [µg/mL] | MIC [13] [µg/mL] | MIC [14] [µg/mL] | MIC [15] [µg/mL] | MIC [16] [µg/mL] | hemolysis at 1 h, 2 ug/mL [17] [%] | Activity [18] | hemolysis at 1 h, 256 ug/mL [19] [%] | Activity [20] |
| --- | --- | --- | --- | --- | --- | --- | --- | --- | --- | --- | --- | --- | --- | --- | --- | --- | --- | --- | --- | --- |
| CCCCCCCCCCCCCCCCSC[C@H]1O[C@H](O[C@H]2[C@H](O[C@@H]3O[C@H](CO)[C@@H](O[C@H]4O[C@@H](CN)[C@@H](O)[C@H](O)[C@H]4N)[C@H]3O)[C@@H](O)[C@H](N)C[C@@H]2N)[C@H](N)[C@@H](O)[C@@H]1O | 32 (≈ 37.4 µM) | 64 (≈ 74.8 µM) | 33.8 | 64 (≈ 74.8 µM) | 8 (≈ 9.34 µM) | 64 (≈ 74.8 µM) | 64 (≈ 74.8 µM) | 100 | 32 (≈ 37.4 µM) | > 64 | 16 (≈ 18.7 µM) | 64 (≈ 74.8 µM) | 32 (≈ 37.4 µM) | 32 (≈ 37.4 µM) | 32 (≈ 37.4 µM) | 8 (≈ 9.34 µM) | – | – | – | – |
| CC(C)C[C@@H](NC(=O)[C@H](C)NC(=O)CNC(=O)[C@@H](NC=O)C(C)C)C(=O)N[C@@H](C)C(=O)N[C@@H](C(=O)N[C@H](C(=O)N[C@@H](C(=O)N[C@@H](Cc1c[nH]c2ccccc12)C(=O)N[C@H](CC(C)C)C(=O)N[C@@H](Cc1c[nH]c2ccccc12)C(=O)N[C@H](CC(C)C)C(=O)N[C@@H](Cc1c[nH]c2ccccc12)C(=O)N[C@H](CC(C)C)C(=O)N[C@@H](Cc1c[nH]c2ccccc12)C(=O)NCCO)C(C)C)C(C)C)C(C)C [GRAMICIDIN D] (For-VGA[dL]A[dV]V[dV]W[dL]W[dL]W[dL]W-NHCH2CH2OH) | 16 (≈ 8.5 µM) | < 0.5 | – | 64 (≈ 34 µM) | 2 (≈ 1.06 µM) | 32 (≈ 17 µM) | 2 (≈ 1.06 µM) | – | > 64 | < 0.5 | < 0.5 | > 64 | < 0.5 | 8 (≈ 4.25 µM) | < 0.5 | < 0.5 | 2.4 | Toxic | < 60 | – |
| CCCCCCSC[C@H]1O[C@H](O[C@H]2[C@H](O[C@@H]3O[C@H](CSCCCCCC)[C@@H](O[C@H]4O[C@@H](CN)[C@@H](O)[C@H](O)[C@H]4N)[C@H]3O)[C@@H](O)[C@H](N)C[C@@H]2N)[C@H](N)[C@@H](O)[C@@H]1O | 8 (≈ 9.8 µM) | 8 (≈ 9.8 µM) | 0 | > 64 | 4 (≈ 4.9 µM) | 32 (≈ 39.2 µM) | 16 (≈ 19.6 µM) | – | 8 (≈ 9.8 µM) | 16 (≈ 19.6 µM) | 8 (≈ 9.8 µM) | 64 (≈ 78.4 µM) | 4 (≈ 4.9 µM) | 8 (≈ 9.8 µM) | 8 (≈ 9.8 µM) | 8 (≈ 9.8 µM) | – | – | 3.4 | Toxic |
